Experimental findings from ChEMBL document CHEMBL1649574, “Prevalence and characterization of heterogeneous vancomycin-intermediate Staphylococcus aureus isolates from 14 cities in China” (2009) are described below.

The term MIC50 denotes the lowest concentration that inhibits either 50% of growth or 50% of the strains tested, depending on the study. Broadly, the MIC90 is the lowest concentration that inhibits either 90% of growth or 90% of the strains tested, depending on the study.

In brackets after ≈: the same amount, converted by molar mass.

Common to all, as to assay type: functional
The subject of assay [1] is Staphylococcus aureus. Nature of the assay: Antimicrobial activity against heterogeneous vancomycin-intermediate Staphylococcus aureus by agar dilution method. The method, boiled down:
(§1)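 Agar-dilution MICs were measured on a subset of 200 blood MRSA isolates from China. Agents: oxacillin, rifampin, gentamicin, levofloxacin, erythromycin, vancomycin, teicoplanin, tigecycline, ceftobiprole and linezolid. Phenotype came from the PAP-AUC ratio of each isolate to S. aureus Mu3 (VSSA <0.9; hVISA 0.9 to 1.3; VISA ≥1.3), read on BHI agar with 0 to 8.0 mg/liter vancomycin after 48 h at 35°C.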
(In agar dilution the substance is mixed into plates at graded concentrations.)

The test system of assay [2] is Staphylococcus aureus. Nature of the assay: Antimicrobial activity against heterogeneous vancomycin-intermediate Staphylococcus aureus assessed as resistant isolates by agar dilution method.
The test system of assay [3] is Staphylococcus aureus. Nature of the assay: Antimicrobial activity against heterogeneous vancomycin-intermediate Staphylococcus aureus assessed as intermediate isolates by agar dilution method. The method, boiled down: (§2)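 MICs by agar dilution for all 200 MRSA blood isolates (oxacillin, rifampin, gentamicin, levofloxacin, erythromycin, vancomycin, teicoplanin, tigecycline, ceftobiprole, linezolid). Isolates were grouped by PAP-AUC ratio against S. aureus Mu3: below 0.9 VSSA, 0.9 to 1.3 hVISA, 1.3 or more VISA.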

For assay [4], the system named is Staphylococcus aureus. As to the kind of experiment: Antimicrobial activity against heterogeneous vancomycin-intermediate Staphylococcus aureus assessed as susceptible isolates by agar dilution method. The method, boiled down: as §2
For assay [5], the system named is Staphylococcus aureus. Nature of the assay: Antimicrobial activity against heterogeneous vancomycin-intermediate Staphylococcus aureus assessed as growth inhibition at 0.25 times MIC. Details: scale not given: the % may be the effect or the level left.
The subject of assay [6] is Staphylococcus aureus. Nature of the assay: Antimicrobial activity against heterogeneous vancomycin-intermediate Staphylococcus aureus assessed as growth inhibition at 0.125 times MIC. Details: scale not given: the % may be the effect or the level left.
Assay [7] has as its system Staphylococcus aureus. Nature of the assay: Antimicrobial activity against vancomycin-susceptible Staphylococcus aureus by agar dilution method. The method, boiled down:
as §1

Assay [8] has as its system Staphylococcus aureus. As to the kind of experiment: Antimicrobial activity against heterogeneous vancomycin-susceptible Staphylococcus aureus assessed as resistant isolates by agar dilution method.
Assay [9] relates to Staphylococcus aureus. Nature of the assay: Antimicrobial activity against heterogeneous vancomycin-susceptible Staphylococcus aureus assessed as intermediate isolates by agar dilution method.
In assay [10] the test system is Staphylococcus aureus. Nature of the assay: Antimicrobial activity against heterogeneous vancomycin-susceptible Staphylococcus aureus assessed as susceptible isolates by agar dilution method. The method, boiled down:
as §2

For assay [11], the system named is Staphylococcus aureus. Nature of the assay: Antimicrobial activity against heterogeneous vancomycin-intermediate Staphylococcus aureus assessed as growth inhibition at 0.5 times MIC. Details: scale not given: the % may be the effect or the level left.
Assay [12] deals with Staphylococcus aureus. Nature of the assay: Antimicrobial activity against heterogeneous vancomycin-intermediate Staphylococcus aureus assessed as growth inhibition at MIC. Details: scale not given: the % may be the effect or the level left.
The subject of assay [13] is Staphylococcus aureus. As to the kind of experiment: Antimicrobial activity against heterogeneous vancomycin-intermediate Staphylococcus aureus assessed as growth inhibition at 2 times MIC. Further details: scale not given: the % may be the effect or the level left.
The subject of assay [14] is Staphylococcus aureus. As to the kind of experiment: Antimicrobial activity against heterogeneous vancomycin-intermediate Staphylococcus aureus assessed as growth inhibition at 4 times MIC. Further details: scale not given: the % may be the effect or the level left.
For assay [15], the system named is Staphylococcus aureus. As to the kind of experiment: Antimicrobial activity against heterogeneous vancomycin-intermediate Staphylococcus aureus assessed as growth inhibition at 16 times MIC. Further details: scale not given: the % may be the effect or the level left.
The test system of assay [16] is Staphylococcus aureus. Nature of the assay: Antimicrobial activity against vancomycin-susceptible Staphylococcus aureus assessed as growth inhibition at 0.125 times MIC. Further details: scale not given: the % may be the effect or the level left.
Assay [17] concerns Staphylococcus aureus. Nature of the assay: Antimicrobial activity against vancomycin-susceptible Staphylococcus aureus assessed as growth inhibition at 0.25 times MIC. Details: scale not given: the % may be the effect or the level left.
Assay [18] deals with Staphylococcus aureus. Nature of the assay: Antimicrobial activity against vancomycin-susceptible Staphylococcus aureus assessed as growth inhibition at 0.5 times MIC. Details: scale not given: the % may be the effect or the level left.
In assay [19] the test system is Staphylococcus aureus. Nature of the assay: Antimicrobial activity against vancomycin-susceptible Staphylococcus aureus assessed as growth inhibition at MIC. Further details: scale not given: the % may be the effect or the level left.
The subject of assay [20] is Staphylococcus aureus. Nature of the assay: Antimicrobial activity against vancomycin-susceptible Staphylococcus aureus assessed as growth inhibition at 2 times MIC. Further details: scale not given: the % may be the effect or the level left.
For assay [21], the system named is Staphylococcus aureus. As to the kind of experiment: Antimicrobial activity against vancomycin-susceptible Staphylococcus aureus assessed as growth inhibition at 4 times MIC. Details: scale not given: the % may be the effect or the level left.
The test system of assay [22] is Staphylococcus aureus. As to the kind of experiment: Antimicrobial activity against vancomycin-susceptible Staphylococcus aureus assessed as growth inhibition at 16 times MIC. Details: scale not given: the % may be the effect or the level left.

With `CN[C@H](CC(C)C)C(=O)N[C@H]1C(=O)N[C@@H](CC(N)=O)C(=O)N[C@H]2C(=O)N[C@H]3C(=O)N[C@H](C(=O)N[C@H](C(=O)O)c4cc(O)cc(O)c4-c4cc3ccc4O)[C@H](O)c3ccc(c(Cl)c3)Oc3cc2cc(c3O[C@@H]2O[C@H](CO)[C@@H](O)[C@H](O)[C@H]2O[C@H]2C[C@](C)(N)[C@H](O)[C@H](C)O2)Oc2ccc(cc2Cl)[C@H]1O` [VANCOMYCIN], the MIC50 in the assay with Staphylococcus aureus [1] and in the assay on Staphylococcus aureus [7] was 1 µg/mL (≈ 0.69 µM) in each case. For the same compound, the MIC90 was 2 µg/mL (≈ 1.38 µM) with Staphylococcus aureus [1] and 1 µg/mL (≈ 0.69 µM) with Staphylococcus aureus [7]. Besides, the Activity is given as 0% in the assay with Staphylococcus aureus [2]; 3.7% with Staphylococcus aureus [3]; 96.3% in the assay on Staphylococcus aureus [4]; 0% in the assay with Staphylococcus aureus [5]; 0% with Staphylococcus aureus [6]; 0% in the assay on Staphylococcus aureus [8]. Also, the Activity is given as 0% in the assay with Staphylococcus aureus [9]; 100% with Staphylococcus aureus [10]; 3.7% with Staphylococcus aureus [11]; 85.2% in the assay on Staphylococcus aureus [12]; 96.3% with Staphylococcus aureus [13]; 100% in the assay with Staphylococcus aureus [14]. For the same compound, the Activity in the assay with Staphylococcus aureus [15] is on record as 100%; with Staphylococcus aureus [16], 0%; with Staphylococcus aureus [17], 0%; with Staphylococcus aureus [18], 35.8%; in the assay with Staphylococcus aureus [19], 99.4%; in the assay with Staphylococcus aureus [20], 100%. Also, the Activity in the assay with Staphylococcus aureus [21] and in the assay on Staphylococcus aureus [22] was 100% each time.
